Source: publication PMC4704638 (Brazilian Journal of Microbiology, 2015)

test system: Streptomyces canarius L-glutaminase; test: ammonia release, Lineweaver-Burk plot; format: biochemical; conditions: read-out: Km (mmol ^-1); 10-100 mM substrate
In short: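 Purified enzyme (ammonium sulphate 50-80% cut, dialysis, DEAE-cellulose; 132.2 U/mg protein) in potassium phosphate buffer pH 8 with L-glutamine, L-asparagine or L-aspartic acid, each separately at 10-100 mM, under standard assay conditions. Deaminating activity read as liberated NH3, expressed as µmol per min per mg protein. Km and Vmax from Lineweaver-Burk fit of 1/S versus 1/activity.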

Km [µM]	SMILES
137	NC(=O)C[C@H](N)C(=O)O [L-asparagine]
5380	N[C@@H](CC(=O)O)C(=O)O [L-aspartic acid]
129	NC(=O)CC[C@H](N)C(=O)O [L-glutamine]
